Assay results as given in paper PMC9289880 (Journal of Medicinal Chemistry, 2022).
Read-outs that look alike come from different tables or passages of the source. *1 amine or outer side, *2 acyl side, *3 side chain or, on linkers, in order; H or OH if unused. Where a SMILES comes first, the peptide text is derived from it. Bridges are numbered along the chain shown (N, C = ends). [ ]: non-standard residue; d: D form. Pro(trans-3-OAllyl) = C=CCO[C@H]1CCN[C@@H]1C(=O)O; Pro(3R-Ph) = O=C(O)[C@H]1NCC[C@@H]1c1ccccc1; Bip = N[C@@H](Cc1ccc(-c2ccccc2)cc1)C(=O)O; Ala(cPent) = N[C@@H](CC1CCCC1)C(=O)O; d(αMeS) = C[C@@](N)(CO)C(=O)O; Ahp(2) = CCCCC[C@H](N)C(=O)O; CH2 = C([*:1])[*:2]

Columns and labels:
KRAS^G12D = KRAS^G12D (Homo sapiens, UniProt P01116, G12D); assay: SOS-catalyzed guanine nucleotide exchange; type: biochemical
pERK, AsPC-1 cells = assay: AlphaScreen pERK assay in AsPC-1 cells; type: cell-based; details: for IC50: pERK
In short: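 AsPC-1 cells grown in RPMI 1640 (GlutaMAX, HEPES) with 10% FBS and penicillin/streptomycin. Seeded at 15 000 cells/well and held overnight at 37 °C, 5% CO2, then switched to serum-free medium. Compound dose-response series added acoustically, then incubated 2 and 18 h. Cells washed with DPBS and lysed with protease inhibitors. pERK (615 nm) and total ERK (535 nm) read by AlphaScreen SureFire multiplex. pERK/total ERK ratio fitted to 4-parameter logistic.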

[1] = Cell homogenate stability assay; type: in vitro ADME; details: human, HeLa cell homogenate
In short: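 HeLa cells suspended at 1 × 10^6 cells/mL, probe-sonicated on ice until homogeneous, then frozen at −20 °C until use. Peptides incubated with the homogenate (1 × 10^6 cells/mL equivalent). Loss of parent peptide over increasing time quantified by LC-MS/MS.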

HeLa cells = assay: NanoClick cell permeability assay; type: in vitro ADME, Human
[2] = read-out: AlphaScreen (AsPC-1) 2 h IC50, AsPC-1, 2 h
[3] = read-out: AlphaScreen (AsPC-1) 18 h IC50, AsPC-1, 18 h

Chain of KRAS^G12D (P01116 1-188 isoform P01116-2 G12D): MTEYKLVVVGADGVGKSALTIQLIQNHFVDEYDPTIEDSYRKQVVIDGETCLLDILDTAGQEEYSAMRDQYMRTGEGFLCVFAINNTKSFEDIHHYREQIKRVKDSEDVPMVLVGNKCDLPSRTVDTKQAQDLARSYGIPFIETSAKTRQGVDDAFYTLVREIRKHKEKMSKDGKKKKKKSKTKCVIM

SMILES	IC50 (KRAS^G12D)	IC50 (pERK, AsPC-1 cells; [2])	IC50 (pERK, AsPC-1 cells; [3])	also measured
CC(=O)N[C@@H](CCCNC(=N)N)C(=O)N[C@@H](CCCNC(=N)N)C(=O)N[C@H]1CSSC[C@@H](C(=O)N[C@@H](CCCNC(=N)N)C(=O)N[C@@H](CCCNC(=N)N)C(N)=O)NC(=O)[C@H](C(C)C)NC(=O)[C@@H]2CCCN2C(=O)[C@H](CC(=O)O)NC(=O)[C@H](Cc2ccc(O)cc2)NC(=O)[C@H](CO)NC(=O)[C@H](CC2CCCC2)NC(=O)[C@H](Cc2ccc(-c3ccccc3)cc2)NC(=O)[C@H](CC(C)C)NC(=O)[C@@H]2CCCN2C1=O [1-11, Ac-RR-cyclo(CPL-Bip-cPeA-SYDPVC)-RR-NH2] (Ac-RRCPL[Bip][Ala(cPent)]SYDPVCRR-NH2; disulfide 3-13)	> 11.1 µM	–	–	–
CC[C@H](C)[C@@H]1NC(=O)[C@H](Cc2ccc(-c3ccccc3)cc2)NC(=O)[C@H](COC)NC(=O)[C@@H]2CCCN2C(=O)[C@@H](NC(=O)[C@H](CCCNC(=N)N)NC(=O)[C@H](CCCNC(=N)N)NC(C)=O)CSSC[C@@H](C(=O)N[C@@H](CCCNC(=N)N)C(=O)N[C@@H](CCCNC(=N)N)C(N)=O)NC(=O)[C@H](C(C)C)NC(=O)[C@@H]2CCCN2C(=O)[C@H](CC(=O)O)NC(=O)[C@H](Cc2ccc(O)cc2)NC(=O)[C@H](CO)NC1=O [3-02, Ac-RR-cyclo(CP-SerOMe-Bip-ISYDPVC)-RR-NH2] (Ac-RRCPS(Me)[Bip]ISYDPVCRR-NH2; disulfide 3-13)	1.13 µM	–	–	–
C=CCO[C@H]1CCN2C(=O)[C@@H](NC(=O)[C@H](CCCNC(=N)N)NC(=O)[C@H](CCCNC(=N)N)NC(C)=O)CSSC[C@@H](C(=O)N[C@@H](CCCNC(=N)N)C(=O)N[C@@H](CCCNC(=N)N)C(N)=O)NC(=O)[C@H](C(C)C)NC(=O)[C@@H]3CCCN3C(=O)[C@H](CC(=O)O)NC(=O)[C@H](Cc3ccc(O)cc3)NC(=O)[C@H](CO)NC(=O)[C@H]([C@@H](C)CC)NC(=O)[C@H](Cc3ccc(-c4ccccc4)cc3)NC(=O)[C@H](CC(C)C)NC(=O)[C@H]12 [3-05, Ac-RR-cyclo(C-Prot3OAl-L-Bip-ISYDPVC)-RR-NH2] (Ac-RRC[Pro(trans-3-OAllyl)]L[Bip]ISYDPVCRR-NH2; disulfide 3-13)	0.001 µM	–	–	fold improvement in SOS potency over reference peptide 1-09 (KRAS^G12D): 7 fold
C=CCO[C@H]1CCN2C(=O)[C@H](NC(=O)[C@H](CCCNC(=N)N)NC(=O)[C@H](CCCNC(=N)N)NC(C)=O)CSCSC[C@@H](C(=O)N[C@@H](CCCNC(=N)N)C(=O)N[C@@H](CCCNC(=N)N)C(N)=O)NC(=O)[C@H](C(C)C)NC(=O)[C@@H]3CCCN3C(=O)[C@H](CC(=O)O)NC(=O)[C@H](Cc3ccc(O)cc3)NC(=O)[C@H](CO)NC(=O)[C@H]([C@@H](C)CC)NC(=O)[C@H](Cc3ccc(-c4ccccc4)cc3)NC(=O)[C@H](CC(C)C)NC(=O)[C@H]12 [5-02, Ac-RR-cyclo(c(methylene)-Prot3OAl-L-Bip-ISYDPVC)-RR-NH2] (Ac-RR[dC][Pro(trans-3-OAllyl)]L[Bip]ISYDPVCRR-NH2; linker 3-13 via CH2)	< 0.001 µM	28 µM	> 50 µM	–
CCCCC[C@@H]1NC(=O)[C@@H]2CCCN2C(=O)[C@H](CC(=O)O)NC(=O)[C@H](Cc2ccc(O)cc2)NC(=O)[C@H](CO)NC(=O)[C@H]([C@@H](C)CC)NC(=O)[C@H](Cc2ccc(-c3ccccc3)cc2)NC(=O)[C@H](CC(C)C)NC(=O)[C@@H]2[C@@H](c3ccccc3)CCN2C(=O)[C@H](NC(=O)[C@H](CCCNC(=N)N)NC(=O)[C@H](CCCNC(=N)N)NC(C)=O)CSCSC[C@@H](C(=O)N[C@@H](CCCNC(=N)N)C(=O)N[C@@H](CCCNC(=N)N)C(N)=O)NC1=O [5-03, Ac-RR-cyclo(c(methylene)-Prot3Ph-L-Bip-ISYDP-Ahp-C)-RR-NH2] (Ac-RR[dC][Pro(3R-Ph)]L[Bip]ISYDP[Ahp(2)]CRR-NH2; linker 3-13 via CH2)	< 0.001 µM	6.8 µM	29 µM	half-life at 1 µM [1]: > 6.2 h
C=CCO[C@H]1CCN2C(=O)[C@H](NC(=O)[C@H](CCCNC(=N)N)NC(=O)[C@H](CCCNC(=N)N)NC(C)=O)CSCSC[C@@H](C(=O)N[C@@H](CCCNC(=N)N)C(=O)N[C@@H](CCCNC(=N)N)C(N)=O)NC(=O)[C@H](CCCCC)NC(=O)[C@@H]3CCCN3C(=O)[C@H](CC(=O)O)NC(=O)[C@H](Cc3ccc(O)cc3)NC(=O)[C@H](CO)NC(=O)[C@H]([C@@H](C)CC)NC(=O)[C@H](Cc3ccc(-c4ccccc4)cc3)NC(=O)[C@H](CC(C)C)NC(=O)[C@H]12 [5-04, Ac-RR-cyclo(c(methylene)-Prot3OAl-L-Bip-ISYDP-Ahp-C)-RR-NH2] (Ac-RR[dC][Pro(trans-3-OAllyl)]L[Bip]ISYDP[Ahp(2)]CRR-NH2; linker 3-13 via CH2)	< 0.001 µM	–	> 50 µM	–
CC[C@H](C)[C@@H]1NC(=O)[C@H](Cc2ccc(-c3ccccc3)cc2)NC(=O)[C@H](CC(C)C)NC(=O)[C@@H]2CCCN2C(=O)[C@@H](NC(=O)[C@H](CCCNC(=N)N)NC(=O)[C@H](CCCNC(=N)N)NC(C)=O)CSSC[C@@H](C(=O)N[C@@H](CCCNC(=N)N)C(=O)N[C@@H](CCCNC(=N)N)C(N)=O)NC(=O)[C@H](C(C)C)NC(=O)[C@@H]2CCCN2C(=O)[C@H](CC(=O)O)NC(=O)[C@H](Cc2ccc(O)cc2)NC(=O)[C@H](CO)NC1=O [peptide 1-09, Ac-RR-cyclo(CPL-Bip-ISYDPVC)-RR-NH2] (Ac-RRCPL[Bip]ISYDPVCRR-NH2; disulfide 3-13)	–	–	–	fold improvement in SOS potency over reference 2 (KRpep-2) (KRAS^G12D): 8 fold
CC[C@H](C)[C@@H]1NC(=O)[C@H](Cc2ccc(-c3ccccc3)cc2)NC(=O)[C@H](CC(C)C)NC(=O)[C@@H]2[C@@H](c3ccccc3)CCN2C(=O)[C@@H](NC(=O)[C@H](CCCNC(=N)N)NC(=O)[C@H](CCCNC(=N)N)NC(C)=O)CSSC[C@@H](C(=O)N[C@@H](CCCNC(=N)N)C(=O)N[C@@H](CCCNC(=N)N)C(N)=O)NC(=O)[C@H](C(C)C)NC(=O)[C@@H]2CCCN2C(=O)[C@H](CC(=O)O)NC(=O)[C@H](Cc2ccc(O)cc2)NC(=O)[C@H](CO)NC1=O [peptide 3-09, Ac-RR-cyclo(C-Prot3Ph-L-Bip-ISYDPVC)-RR-NH2] (Ac-RRC[Pro(3R-Ph)]L[Bip]ISYDPVCRR-NH2; disulfide 3-13)	–	–	–	fold improvement in SOS potency over reference peptide 1-09 (KRAS^G12D): 7 fold
CC[C@H](C)[C@@H]1NC(=O)[C@H](Cc2ccc(-c3ccccc3)cc2)NC(=O)[C@H](CC(C)C)NC(=O)[C@@H]2[C@@H](c3ccccc3)CCN2C(=O)[C@H](NC(=O)[C@H](CCCNC(=N)N)NC(=O)[C@H](CCCNC(=N)N)NC(C)=O)CSCSC[C@@H](C(=O)N[C@@H](CCCNC(=N)N)C(=O)N[C@@H](CCCNC(=N)N)C(N)=O)NC(=O)[C@H](C(C)C)NC(=O)[C@@H]2CCCN2C(=O)[C@H](CC(=O)O)NC(=O)[C@H](Cc2ccc(O)cc2)NC(=O)[C@H](CO)NC1=O [peptide 5-01, Ac-RR-cyclo(c(methylene)-Prot3Ph-L-Bip-ISYDPVC)-RR-NH2] (Ac-RR[dC][Pro(3R-Ph)]L[Bip]ISYDPVCRR-NH2; linker 3-13 via CH2)	< 0.001 µM	3.3 µM	33 µM	half-life at 1 µM [1]: > 6.2 h
CC[C@H](C)[C@@H]1NC(=O)[C@H](Cc2ccc(-c3ccccc3)cc2)NC(=O)[C@H](CC(C)C)NC(=O)[C@@H]2[C@@H](c3ccccc3)CCN2C(=O)[C@H](NC(=O)[C@H](CCCNC(=N)N)NC(=O)[C@H](CCCNC(=N)N)NC(=O)[C@H](CCCCN=[N+]=[N-])NC(C)=O)CSCSC[C@@H](C(=O)N[C@@H](CCCNC(=N)N)C(=O)N[C@@H](CCCNC(=N)N)C(N)=O)NC(=O)[C@H](C(C)C)NC(=O)[C@@H]2CCCN2C(=O)[C@H](CC(=O)O)NC(=O)[C@H](Cc2ccc(O)cc2)NC(=O)[C@H](CO)NC1=O [peptide 6, Ac-Lys(N3)-RR-cyclo(c(methylene)-Prot3Ph-L-Bip-ISYDPVC)-RR-NH2]	< 0.001 µM	2.7 µM	19 µM	NanoClick permeability at 4 h, in words (HeLa cells): limited permeability; NanoClick permeability at 18 h, in words (HeLa cells): much-increased permeability; EC50 (HeLa cells; read-out: NanoClick (HeLa) 4 h EC50, 4 h): 7.32 µM; EC50 (HeLa cells; read-out: NanoClick (HeLa) 18 h EC50, 18 h): 0.199 µM; fold improved cellular activity at 2 h versus 18 h (pERK, AsPC-1 cells; AsPC-1 pERK): 6 fold; SOS GNE potency / binding, in words (KRAS^G12D): subnanomolar; half-life at 1 µM [1]: > 6.2 h
CC[C@@H](C)[C@H]1NC(=O)[C@H](Cc2ccc(-c3ccccc3)cc2)NC(=O)[C@H](CC(C)C)NC(=O)[C@@H]2[C@@H](c3ccccc3)CCN2C(=O)[C@H](NC(=O)[C@@H](CCCNC(=N)N)NC(=O)[C@@H](CCCNC(=N)N)NC(C)=O)CSCSC[C@@H](C(=O)N[C@H](CCCNC(=N)N)C(=O)N[C@H](CCCNC(=N)N)C(N)=O)NC(=O)[C@H](C(C)C)NC(=O)[C@@H]2CCCN2C(=O)[C@H](CC(=O)O)NC(=O)[C@H](Cc2ccc(O)cc2)NC(=O)[C@@](C)(CO)NC1=O [peptide 8, Ac-rr-cyclo(c(methylene)-Prot3Ph-L-Bip-i-aMeS-YDPVC)-rr-NH2] (Ac-[dR][dR][dC][Pro(3R-Ph)]L[Bip][dI][d(αMeS)]YDPVC[dR][dR]-NH2; linker 3-13 via CH2)	–	–	–	cellular (pERK) activity, in words (pERK, AsPC-1 cells; AsPC-1): no cellular activity; SOS GNE potency / binding, in words (KRAS^G12D): no response
CC[C@H](C)[C@@H]1NC(=O)[C@H](Cc2ccc(O)cc2)NC(=O)[C@H](CC(C)C)NC(=O)[C@@H]2CCCN2C(=O)[C@H](NC(=O)[C@@H](CCCNC(=N)N)NC(=O)[C@@H](CCCNC(=N)N)NC(=O)[C@H](CCCCN=[N+]=[N-])NC(C)=O)CSCSC[C@@H](C(=O)N[C@H](CCCNC(=N)N)C(=O)N[C@H](CCCNC(=N)N)C(N)=O)NC(=O)[C@H](C(C)C)NC(=O)[C@@H]2CCCN2C(=O)[C@H](CC(=O)O)NC(=O)[C@H](Cc2ccc(O)cc2)NC(=O)[C@H](CO)NC1=O [peptide 10]	–	–	–	NanoClick permeability at 4 h, in words (HeLa cells): no permeability; NanoClick permeability at 18 h, in words (HeLa cells): very limited permeability
